Published values pooled from the literature.
Compare with care: the assays were run in different laboratories.

O=C1NC2(CCC2)C(=O)N1c1ccc(F)c(C(F)(F)F)c1  microsomal CLint (metabolic stability; mouse, liver microsomes): 42 µL/min/mg
Cc1[nH]c(C)c(S(=O)(=O)Nc2ccc(S(F)(F)(F)(F)F)c(Cl)c2)c1C(=O)N1CCC(F)(F)C1  microsomal CLint (metabolic stability; mouse, liver microsomes): 25.4 µL/min/mg
CC(C)CC(=O)OC[C@H]1O[C@@](C#N)(c2ccc3c(N)ncnn23)[C@H](O)[C@@H]1O  hepatocyte CLint (metabolic stability; mouse, hepatocytes; 5 µM): > 318 µL/min/10⁶ cells
CC1(CC(F)(F)F)NC(=O)N(c2ccc(F)c(C(F)(F)F)c2)C1=O (stereo not drawn)  microsomal CLint (metabolic stability; mouse, liver microsomes): < 7 µL/min/mg
C/C=C1/CN2CC[C@@]34c5cc(O)ccc5N(C)[C@]35OC[C@@]4(C(=O)OC)[C@H]1C[C@H]25  Vd (male Sprague-Dawley rat, plasma; intravenous, 1 mg/kg): 10.2 L/kg
Cl.Cn1c(=O)n(CCCCN2CCC3(CC2)OCc2ccccc23)c2ccccc21  Vd (male Sprague-Dawley rat, plasma; intravenous, 5 mg/kg): 8.4 L/kg
Cc1[nH]c(C)c(S(=O)(=O)Nc2ccc(S(=O)(=O)F)c(Cl)c2)c1C(=O)N1CCC(F)(F)C1  microsomal CLint (metabolic stability; mouse, liver microsomes): 21.8 µL/min/mg
CC[C@H](C)CCCCC(=O)N[C@@H](CCN)C(=O)N[C@H](C(=O)N[C@@H](CCN)C(=O)N[C@H]1CCNC(=O)[C@H]([C@@H](C)O)NC(=O)[C@H](CCN)NC(=O)[C@H](CCN)NC(=O)[C@H](CC(C)C)NC(=O)[C@@H](CC(C)C)NC(=O)[C@H](CCN)NC1=O)[C@@H](C)O  Vd (male Sprague-Dawley rat, plasma; intravenous, 5 mg/kg): 0.736 L/kg
NCCOCC(=O)N1CCCC(C(=O)NCc2nc(-c3ccc(-c4ccc(F)cc4)cc3)cs2)C1 (stereo not drawn)  Vd (rat, plasma; intravenous, 1 mg/kg): 26 L/kg
